# Test results published in paper PMC2606940 (The Journal of General Physiology, 2009).
# Positions count from the first letter of the chain named. Like-named read-outs stand apart in the source and are kept apart here.
# Key:
# CLC-0 E166Q mutant = biological target: T1, CLC-0 E166Q mutant (Torpedo marmorata, UniProt P21564, C212S/E166Q); test: Single-channel recordings, channels expressed in Xenopus oocytes; format: cell-based; details: 0.1 mM CPA; −100 mV
# T1 sequence (P21564 1-805 E166Q/C212S): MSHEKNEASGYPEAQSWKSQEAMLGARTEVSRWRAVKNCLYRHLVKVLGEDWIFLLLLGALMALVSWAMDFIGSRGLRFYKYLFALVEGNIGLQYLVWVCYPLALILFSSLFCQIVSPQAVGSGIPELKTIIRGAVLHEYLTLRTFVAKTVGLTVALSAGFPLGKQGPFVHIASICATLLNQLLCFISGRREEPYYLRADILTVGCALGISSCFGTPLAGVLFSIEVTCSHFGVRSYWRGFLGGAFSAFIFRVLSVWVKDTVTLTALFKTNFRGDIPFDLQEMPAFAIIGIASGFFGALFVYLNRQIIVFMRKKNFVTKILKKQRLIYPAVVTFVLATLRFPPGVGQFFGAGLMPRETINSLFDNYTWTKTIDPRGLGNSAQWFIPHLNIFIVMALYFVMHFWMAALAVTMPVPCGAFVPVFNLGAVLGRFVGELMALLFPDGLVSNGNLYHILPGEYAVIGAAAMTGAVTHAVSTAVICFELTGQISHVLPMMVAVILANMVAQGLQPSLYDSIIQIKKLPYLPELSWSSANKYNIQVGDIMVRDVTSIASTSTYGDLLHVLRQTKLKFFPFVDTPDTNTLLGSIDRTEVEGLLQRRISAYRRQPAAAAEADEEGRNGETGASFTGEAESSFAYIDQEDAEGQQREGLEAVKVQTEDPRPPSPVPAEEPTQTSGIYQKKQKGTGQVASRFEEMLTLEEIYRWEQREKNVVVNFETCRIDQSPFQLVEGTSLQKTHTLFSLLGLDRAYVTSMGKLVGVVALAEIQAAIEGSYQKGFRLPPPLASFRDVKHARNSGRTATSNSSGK
# How it was run: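 Single channels were expressed in Xenopus oocytes from cRNA made from a pBluescript construct. Currents were recorded at −100 mV with cytoplasmic CPA at 100 μM, filtered at 200 Hz (four-pole Bessel) and digitized at 1 kHz. Average dwell time of nonconducting events was analysed from the single-channel traces.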
# [1] = biological target: T2, CLC-0 E166C/E127Q/K519M mutant (Torpedo marmorata, UniProt P21564, C212S/E127Q/E166C/K519M); format: cell-based; details: for IC50: read-out: Apparent affinity (K1/2)
# T2 sequence (P21564 1-805 E127Q/E166C/C212S/K519M): T1 sequence (P21564 1-805 E166Q/C212S) with E127Q, Q166C, K519M
# How it was run: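 CLC-0 mutants (C212S background) were lipofectamine-transfected into HEK293 cells and recorded 1–3 d later from inside-out patches. Pipette and bath contained 130 mM NaCl, 5 MgCl2, 10 HEPES and 1 EGTA (pH 7.4). Test compound was perfused onto the cytoplasmic side. A +80 mV prepulse preceded steps to steady state. The last-10-ms current was normalized to bracketing blocker-free controls and fitted to a Langmuir function for K1/2.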
# CLC-0 E166A mutant = biological target: T3, CLC-0 E166A mutant (Torpedo marmorata, UniProt P21564, C212S/E166A); details: ref Traverso et al., 2003; cited from earlier work
# T3 sequence (P21564 1-805 E166A/C212S): T1 sequence (P21564 1-805 E166Q/C212S) with Q166A
smiles,measurement,setting,value
"O=C(O)COc1ccc(Cl)cc1 [CPA, p-chlorophenoxy acetate]",long blocked state in single-channel trace,CLC-0 E166Q mutant,absent
same,IC50,[1]; −40 mV,457 ± 30 µM
same,IC50,[1]; −60 mV,240 ± 13 µM
same,IC50,[1]; −80 mV,132 ± 6 µM
same,IC50,[1]; −100 mV,75 ± 3 µM
same,IC50,[1]; −120 mV,47 ± 3 µM
same,IC50,[1]; −140 mV,31 ± 2 µM
same,IC50,[1]; −160 mV,22 ± 2 µM
same,apparent koff,[1]; −160 mV,11.4 s⁻¹
same,apparent kon,[1]; −160 mV,460000 M⁻¹ s⁻¹
same,CPA-blocking affinity of E166A relative to wild-type channel (higher),CLC-0 E166A mutant,> 100 fold
